Active and inactive are the calls of the source. No cut-off for these calls is given here.

We go through three molecules from ChEMBL document CHEMBL1142121, “Triterpenoids from the floral spikes of Betula platyphylla var. japonica and their reversing activity against multidrug-resistant cancer cells” (J Nat Prod, 2007).

In one assay the test system is KB. The assay can be described thus: Cytotoxicity against human KB cells after 48 hrs by MTT assay. The class given is cell-based. Summed up:
(§1)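 KB and KB-C2 cells grown in DMEM with 10% FBS, with KB-C2 maintained with 2 µg/mL colchicine. 5 × 10^3 cells/well were preincubated 24 h, then exposed 48 h at 37 °C, 5% CO2 to graded concentrations (DMSO final <0.5%). MTT read-out. IC50 was the concentration giving 50% of vehicle-control absorbance. Mean ± SE of 3–4 experiments.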

The nature of assay [1]: Cytotoxicity against human colchicine-resistant KBC2 cells after 48 hrs by MTT assay. Format: cell-based. Conditions: KB-C2, 48 h. Summed up:
as §1

A short description of assay [2]: Cytotoxicity against human colchicine-resistant KBC2 cells in presence of 2.5 uM colchicine after 48 hrs by MTT assay. The class given is cell-based. Conditions: KB-C2, 48 h. A digest of the protocol:
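Colchicine-resistant KB-C2 cells, maintained in DMEM/10% FBS with 2 µg/mL colchicine. Seeded at 5 × 10^3 cells/well, preincubated 24 h, then given graded test concentrations (DMSO final <0.5%) together with 2.5 µM colchicine for 48 h at 37 °C, 5% CO2. MTT read-out. IC50 was 50% of vehicle-control absorbance. Mean ± SE, 3–4 experiments.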

The next assay concerns K562. The assay is described as follows: Cytotoxicity against human K562 cells after 48 hrs by MTT assay. The class given is cell-based. The note with it: K562, 48 h. Summed up: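 K562 leukemia cells, 1 × 10^4 cells/well in medium with 10% FBS, preincubated 24 h. Test samples were then added at various concentrations (DMSO final <0.5%) for 48 h at 37 °C, 5% CO2. MTT assay. IC50 was 50% absorbance relative to vehicle controls. Mean ± SE from 3–4 experiments.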

The nature of assay [3]: Cytotoxicity against human doxorubicin-resistant K562/Adr cells after 48 hrs by MTT assay. The class given is cell-based. Summed up:
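Doxorubicin-resistant K562/Adr cells, maintained in RPMI1640/10% FBS containing 0.5 µM doxorubicin. Seeded at 1 × 10^4 cells/well, preincubated 24 h, then incubated 48 h at 37 °C, 5% CO2 with graded test concentrations (DMSO final <0.5%). MTT read-out. IC50 was 50% of vehicle-control absorbance. Mean ± SE, 3–4 experiments.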

A short description of assay [4]: Cytotoxicity against human doxorubicin-resistant K562/Adr cells in presence of 1 uM doxorubicin after 48 hrs by MTT assay. The class given is cell-based.
A further assay concerns MCF7. The assay is described as follows: Cytotoxicity against human MCF7 cells after 48 hrs by MTT assay. The note with it: MCF7, 48 h. The class given is cell-based. A digest of the protocol:
(§2)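 MCF7 or COLO205 cells in RPMI1640 with 10% FBS, seeded at 5 × 10^3 cells and preincubated 24 h. Graded concentrations (DMSO final <0.5%) were then applied for 48 h at 37 °C, 5% CO2. Proliferation read by MTT. IC50 was the concentration halving absorbance versus vehicle-treated controls. Mean ± SE of 3–4 experiments.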

The next assay deals with COLO 205. The assay can be described thus: Cytotoxicity against human COLON205 cells after 48 hrs by MTT assay. Conditions: COLO 205, 48 h. The class given is cell-based. Summed up:
as §2

In the next assay the test system is MDR. The assay can be described thus: Reversal of MDR against KBC2 cells assessed as reduction in cytotoxicity of colchicine at 5 ug/ml. The class given is functional, cell-based. The note with it: Homo sapiens.

For the molecule `COC(=O)CC(=O)O[C@@H]1CC[C@]2(C)[C@H]3C[C@@H](OC(C)=O)[C@@H]4[C@@H]([C@]5(C)CC[C@H](C(C)(C)O)O5)CC[C@@]4(C)[C@]3(C)CC[C@H]2C1(C)C` [METHYL PAPYRIFERATE], the half-maximal inhibitory concentration (IC50) with KB came to 33.8 µM; in [1] it was 31.1 µM; in assay [2] it was 3.7 µM; in the assay with K562, 32.6 µM; in [3], 36.8 µM; in assay [4] it was 10.6 µM. Besides, the results for the IC50 with MCF7 and in the assay with COLO 205 were 48.9 µM and 49.6 µM, respectively. For the same molecule, in the assay on MDR, the result was Active.

For the molecule `CC(=O)O[C@@H]1CC[C@]2(C)[C@H]3CC[C@@H]4[C@@H]([C@]5(C)CC[C@H](C(C)(C)O)O5)CC[C@@]4(C)[C@]3(C)CC[C@H]2C1(C)C`, the IC50 came out at 44.8 µM in the assay with KB; 89.6 µM in assay [1]; 43.6 µM in assay [2]; 41.6 µM with K562; 50.5 µM in assay [3]; 68.3 µM in assay [4]. In addition, the results for the IC50 with MCF7 and in the assay on COLO 205 were 47.5 µM and 54.2 µM, respectively.

Take `COC(=O)CC(=O)O[C@@H]1CC[C@]2(C)[C@H]3CC[C@@H]4[C@@H]([C@]5(C)CC[C@H](C(C)(C)O)O5)CC[C@@]4(C)[C@]3(C)CC[C@H]2C1(C)C`: the concentration for half-maximal inhibition (IC50) in the assay on KB worked out at 64.2 µM; in assay [1] it was 87 µM; in [2] it was 13.6 µM; with K562 it was 35.4 µM; in assay [3], 31.1 µM; in [4] it was 41.1 µM. Besides, the concentration for half-maximal inhibition (IC50) with MCF7 is 63.6 µM; with COLO 205, 57.2 µM.
